Results from different studies.
Target: Serine/threonine-protein kinase pim-3 (PIM3, Homo sapiens, UniProt Q86V86)

O=C(c1ccc(Nc2ncc(Cl)c(-c3ccc(Cl)s3)n2)cc1)N1CCC(N2CCCC2)CC1 — remaining binding (binding, competition with immobilised ligand; 1 µM): 73%
c1cncc(-c2cccc(Nc3nccc(NC4CCCCC4)n3)c2)c1 — remaining binding (binding, competition with immobilised ligand; 10 µM): 71%
COc1ccnn2ncc(-c3ccnc(N(C)C)n3)c12 — remaining binding (binding; 1 µM): 81%
O=C(Nc1c[nH]nc1C(=O)NC1CCNCC1)c1cc(F)cc(F)c1 — remaining binding (binding, competition with immobilised ligand; 1 µM): 88%
CCN1CCN(Cc2ccc(C(=O)Nc3ccc(C)c(Oc4ccc5c(c4)CC(=O)N5)c3)cc2C(F)(F)F)CC1 — remaining binding (binding, competition with immobilised ligand; 1 µM): 100%
CC(=O)Nc1c(C(C)=O)c(=O)n(C)c2nc(-c3ccc(Cl)cc3Cl)c(-c3ccc(Cl)cc3)cc12 — remaining binding (cell-free assay, competition with immobilised ligand; 1 µM): 100%
c1cnn2ncc(-c3ccnc(N4CCC45COC5)n3)c2c1 — remaining binding (binding; 1 µM): 84%
CCCOc1ccc([C@@H]2[C@@H](C(=O)O)[C@H](c3ccc4c(c3)OCO4)CN2CC(=O)Nc2c(CC)cccc2CC)cc1 — remaining binding (cell-free assay, competition with immobilised ligand; 1 µM): 95%
O=C(NCCCN1CCOCC1)c1ccc(Nc2ncc(Cl)c(-c3ccc(Cl)s3)n2)cc1 — remaining binding (binding, competition with immobilised ligand; 1 µM): 100%
O=C1CCc2cc(Nc3cc(OC4CCOCC4)c([N+](=O)[O-])cc3Cl)ccc2N1 — remaining binding (cell-free assay, competition with immobilised ligand; 1 µM): 100%
CN(C)c1nccc(-c2cnn3ncccc23)n1 — remaining binding (binding; 1 µM): 56%
C[C@H](c1cccc(C#N)c1)n1cc(Cl)cc(C(N)=O)c1=N — remaining binding (cell-free assay, competition with immobilised ligand; 1 µM): 100%
COc1cnc(Nc2cccc(S(N)(=O)=O)c2)nc1N1CCN(c2ccccc2)CC1 — remaining binding (binding, competition with immobilised ligand; 1 µM): 94%
Nc1ncc2c(n1)-c1c([nH]c3ccc(C#CC4CC4)cc13)CCCC2 — remaining binding (binding, competition with immobilised ligand; 1 µM): 76%
CN(c1nccc(-c2cnn3ncccc23)n1)C1CC1 — remaining binding (binding; 1 µM): 100%
COc1ncc2cc3ccccc3nc2c1C#N — remaining binding (cell-free assay, competition with immobilised ligand; 5 µM): 79%
